# Assay outcomes (PubChem)
# NR2E3 ag-1 = activates human NR2E3 receptor | Q9Y5X4 | CHO-S Gal4-NCOR/VP16-NR2E3 two-hybrid, luciferase | 360,000 tested, 0.35% active | AID 602229 | inhibition of corepressor binding, % at 3.98 µM;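 active means inhibition above the mean of all tested compounds plus 3 SD, cut at about 70% in these data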;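 further: 0% = DMSO with NR2E3 transfected cells and 100% = cells lacking NR2E3 construct; higher means lower luciferase signal from less NR2E3 corepressor binding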
# 697 NFkB inh = inhibitors of the PMA/ionomycin-induced NF-kB reporter in 697 B cells. 330,000 tested, 0.33% active. inhibition, % at 4 µM. 697 B-cell NF-kB luciferase reporter, 16 h; in the data active means inhibition above about 35%
# FGF22 binding-1 = FGF22 (human) thermal shift binding; Q9HCT0; 340,000 tested, 1.5% active; recombinant FGF22 thermal shift, SYPRO orange fluorescence; percent of sucrose octasulfate shift, DMSO zero; activity (Tm shift, normalised), % at 9.99 µM;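 active means mean Tm shift, scaled 0 neutral to 100 positive control, at about 1.3% or above, every replicate too, limit read from the data; inconclusive means no clear call, values can overlap the other calls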
# Target sequence (Q9HCT0 whole entry, looked up): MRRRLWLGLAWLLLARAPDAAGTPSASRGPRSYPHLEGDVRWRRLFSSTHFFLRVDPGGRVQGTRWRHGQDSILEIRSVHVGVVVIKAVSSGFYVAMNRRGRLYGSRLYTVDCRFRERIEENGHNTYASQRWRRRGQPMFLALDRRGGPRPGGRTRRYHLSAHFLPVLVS
# miR122 inh = miR-122 inhibition in Huh7 cells | AID 602342 | Huh7 miR-122 Renilla luciferase sensor, 48 h; neutral wells = 0, positive control = 100 | activation (reporter increase), % at 12.5 µM | 340,000 tested, 0.3% active;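 active means mean replicate activation score at least 90 and every replicate individually at or above 90; inconclusive means only one of the two criteria met; inactive means neither criterion met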;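 further: higher luciferase means less miR-122 activity so hits act as miR-122 inhibitors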
# NR2E3 ag-2 = agonists of human nuclear receptor NR2E3 | GST-NR2E3/biotin-RetCOR TR-FRET, 1536-well | inhibition of corepressor binding, % at 4.78 µM | 320,000 tested, 0.12% active;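 active means percent inhibition above the cutoff of mean plus 3 SD of all tested compounds, set per screening campaign, cut at about 20% in these data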;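 further: 0% = DMSO wells and 100% = biotin wells as full block of FRET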
#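 Material: NR2E3–RetCOR corepressor complex / Amount: 1.35 nM GST-NR2E3 / Medium: Tris pH 7.5 / Compound: single nominal compound dose of 4.8 µM / Incubation: 5 h at 4 °C / Technique: TR-FRET, Eu(K)-anti-GST donor, streptavidin-D2 acceptor, ex 340, em 617/671 nm / Read-out basis: percent loss of FRET ratio relative to control wells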
# Jurkat NFkB inh = lowers PMA/ionomycin-induced NF-kB signal in Jurkat cells; PMA/ionomycin-induced NF-kB luciferase reporter, luminescence; inhibition, % at 4 µM; 330,000 tested, 0.53% active; in the data active means inhibition above about 50%
# FGF22 binding-2 = FGF22 (human) binding in thermal shift | shares compounds with FGF22 binding-1 | recombinant FGF22 thermal shift, SYPRO orange fluorescence | thermal shift activity, °C (ΔTm) at 38 µM | 1,000 tested, 2% active | AID 720646;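 active means fitted rise in melting shift crosses a set limit at or below the top valid dose tested; inconclusive means flat fit at mid-level activity, or a poor quality fit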
# SYPRO no-protein = compound-only SYPRO artifact for FGF22 binders. shares compounds with FGF22 binding-1. compound-only SYPRO orange thermal shift counter-screen, no protein. AC50, µM (doses to about 38 µM). 1,000 tested, 2% active. AID 743019;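 active means rising signal whose fitted curve reaches the 0.54 level within the top valid dose, showing a melting point, actives reach about 13 µM in these data; inactive means the rest, including activity in the opposite direction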; further: value is where the raw curve crosses a fixed level and not half-maximal
# * = called active by the depositor; i = inactive; ? = inconclusive; . = no result shown; [ ] = remark or other dose. Hits are enriched below; roughly 2.2% of the tested compounds scored in any of these assays.
SMILES,NR2E3 ag-1,697 NFkB inh,FGF22 binding-1,miR122 inh,NR2E3 ag-2,Jurkat NFkB inh,FGF22 binding-2,SYPRO no-protein
c1ccc(Nc2c3c(nc4ccccc24)CCC3)cc1,-10,-22,1,.,4,4,.,.
CC(C)CC(=O)n1sc(NC(=O)c2ccccc2)nc1=O,13,18,2.5*,3,0,2,0.022,i
OC[C@H]1[C@@H](c2ccc(-c3cccnc3)cc2)[C@H]2CN(Cc3ccccn3)CCCCN21,.,.,1.7*,7[16.7 µM],.,.,-0.064,i
COc1ccc(-c2ccc([C@H]3[C@H](CO)N4CCCCN(C(=O)c5ccc6c(c5)OCO6)C[C@@H]34)cc2)cc1,.,.,1.4*,3[16.7 µM],.,.,0.037[42 µM],i
CNC[C@H]1OCCCC[C@@H](C)Oc2ccc(NC(=O)Nc3ccc(C(F)(F)F)cc3)cc2C(=O)N([C@H](C)CO)C[C@@H]1C,.,.,7.0*,-3[16.7 µM],.,.,0.073[42 µM],i
O=C(CCl)N1CCN2C(=O)c3ccccc3C12c1ccc(Cl)cc1 (centres undefined),-21,-3,0,.,-5,-5,.,.
CN1c2ccc(Br)cc2[C@@H]2[C@@H](CCN2C(=O)c2cccc(F)c2)[C@@H]1CO,.,.,0,2[16.7 µM],.,.,.,.
CCOC(=O)C1(CC2CC2)CCN(C(=O)c2ocnc2C)CC1,-63,-43,0,.,0,-32,.,.
Cc1noc(C)c1S(=O)(=O)Nc1ccc2c(c1)CC(=O)N([C@@H](C)CO)C[C@@H](C)[C@@H](CN(C)Cc1ccc(Cl)c(Cl)c1)O2,.,.,1.5*,0[16.7 µM],.,.,0.11[42 µM],i
COc1ccccc1NC(=O)N[C@H]1CC[C@H](CCn2cc(-c3ccccc3OC)nn2)O[C@H]1CO,.,.,1.7*,.,.,.,-0.098[42 µM],i
O=C(O)c1cccc(-n2cc(-c3cccc(C(F)(F)F)c3)cn2)c1,-152,-132,1.6*,.,-2,-33,0.17,i
C[C@@H]1CN([C@H](C)CO)C(=O)c2cccc(NC(=O)Nc3ccc4c(c3)OCO4)c2O[C@H]1CN(C)C(=O)NC1CCCCC1,.,.,0,1[16.7 µM],.,.,.,.
COc1ccc(C#Cc2cnc3c(c2)C(=O)N([C@H](C)CO)C[C@H](C)[C@H](CN(C)C(=O)CN(C)C)O3)cc1,.,.,0,-3[16.7 µM],.,.,.,.
CC(C)C[C@@H](CN(C)N=O)N(C[C@H](Cc1ccccc1)N(CCc1ccccc1)N=O)N=O,8,11,1.6*,7,1,23,0.029,i
Cc1ccc(S(=O)(=O)Nc2ccc3c(c2)C(=O)N([C@H](C)CO)C[C@H](C)[C@@H](CN(C)S(C)(=O)=O)OCCCC[C@H](C)O3)cc1,.,.,0,-1[16.7 µM],.,.,.,.
Cc1ccc(S(=O)(=O)Nc2ccc3c(c2)C(=O)N([C@H](C)CO)C[C@@H](C)[C@@H](CN(C)C(=O)Nc2ccc(F)cc2)O3)cc1,.,.,0,-1[16.7 µM],.,.,.,.
O=C(C[C@H]1C[C@H]2c3cc(NS(=O)(=O)c4ccccc4)ccc3O[C@H]2[C@@H](CO)O1)NC1CCCC1,.,.,0,2[16.7 µM],.,.,.,.
CO[C@H]1CN(C)C(=O)c2cc(NC(=O)c3cc(C)on3)ccc2OC[C@@H](C)NC[C@H]1C,.,.,0,.,.,.,.,.
COCC(=O)Nc1ccc2c(c1)OC[C@H](C)N(C(=O)CC1CC1)C[C@H](C)[C@@H](OC)CN(C)C2=O,.,.,0,.,.,.,.,.
CCS(=O)(=O)N1CC(=O)N2[C@H](CO)[C@@H](c3ccc(-c4ccccc4F)cc3)[C@@H]2C1,.,.,1.3*,.,.,.,0.046,i
C[C@@H]1CN([C@@H](C)CO)S(=O)(=O)c2ccc(C3=CCCC3)cc2O[C@@H]1CN(C)C(=O)C1CCCCC1,.,.,1.5*,-8[16.7 µM],.,.,-0.032,i
Cc1ccc(NC(=O)c2ccc(OCc3c(C)noc3C)cc2)c(C)c1,-28,12,1.6*,-9,-1,-15,.,i
O=C(Nc1ccccc1)[C@H]1[C@H](CO)[C@H]2Cn3c(cccc3=O)[C@H]2N1CC1CC1,.,.,0,-6[16.7 µM],.,.,.,.
